Data as given in PubChem BioAssay.
A number with no mark means an inactive call.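 Rule for the calls, unless noted: active = viability increase at or above a cutoff of the median across tested compounds plus 3 SD (cut at about 8.5% in these data, passing the limit was not always enough); inconclusive = some gains above the cutoff, reason not given; inactive = the rest.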

Experiment: S. cerevisiae growth inhibition in restrictive medium, OD615, pilot screen, restrictive growth control, yeast lifespan reduction project (AID 706;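 active = growth inhibition above a set limit, 3 SD over mean compound inhibition, in both replicates, cut at about 43% in these data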;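 note: modified DeaD lifespan yeast strain shifted to restrictive glucose medium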)
Settings: OD615, 48 h, at 10 µM, hits give high values
How it was run: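 material = engineered S. cerevisiae DeaD strain | medium = glucose-based CSMM-D restrictive medium | times = 4 h pre-incubation, 48 h exposure at 30 °C | technique = OD615 absorbance reading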

**Q.** With `CCC(=O)c1cc(F)c(N2CCN(C(=O)c3ccco3)CC2)cc1C` as the compound, how does the growth inhibition read?
**A.** Its growth inhibition is -0.62%.

**Q.** For `CC(C)Cc1nnc(NS(=O)(=O)c2ccc(Cl)cc2)s1`, which growth inhibition is on record?
**A.** The growth inhibition was 3.6%.

**Q.** With `COc1ccc(N2C(=O)CCC(C(=O)N3CCCCC3)C2c2ccc(OC)c(OC)c2)cc1` (centres undefined) as the compound, how does the growth inhibition read?
**A.** The growth inhibition was -8.71%.

**Q.** With `Cc1c(C#N)c2ccccc2n1CC(=O)N1CCc2ccccc2C1` as the compound, how does the growth inhibition read?
**A.** The growth inhibition was -2.33%.

**Q.** For `COCCCNC(=O)c1ccc(CS(=O)(=O)c2ccc(OC)cc2)o1`, which growth inhibition is on record?
**A.** Its growth inhibition is -24.6%.

**Q.** With `CCCCSc1nc2c(cnn2-c2ccc(F)cc2)c(=O)[nH]1` as the compound, how does the growth inhibition read?
**A.** Its growth inhibition is -3.62%.

**Q.** With `COc1ccc2[nH]c(C)c(CCN3C(=O)OC(C)(C)C3(C)O)c2c1` (centres undefined) as the compound, how does the growth inhibition read?
**A.** Its growth inhibition is -5.26%.

**Q.** Which growth inhibition does the source give for `CCCCOCCCNC(=O)COc1ccccc1` here?
**A.** The growth inhibition was -5.04%.

**Q.** With `c1ccc(-c2cn3cccnc3n2)cc1` as the compound, how does the growth inhibition read?
**A.** The growth inhibition was -27%.

**Q.** Which growth inhibition does the source give for `CCCCn1c(SCC(=O)OCC)nc2c1c(=O)[nH]c(=O)n2C` here?
**A.** Its growth inhibition is 1.66%.

**Q.** With `O=C(CCn1c(=O)oc2ccccc21)NCc1ccco1` as the compound, how does the growth inhibition read?
**A.** The growth inhibition was -2.52%.

**Q.** With `CN(C)C(=O)N1CCN(C(=O)c2ccco2)CC1` as the compound, how does the growth inhibition read?
**A.** Its growth inhibition is 8.06%.

**Q.** Which growth inhibition does the source give for `CC(=O)C1=C(C)Nc2ncnn2C1c1cccc(OCc2ccccc2)c1` (centres undefined) here?
**A.** Its growth inhibition is -0.16%.

**Q.** With `CC1Cc2nc(SCC(=O)N3CCCc4ccccc43)n(C)c(=O)c2S1` (centres undefined) as the compound, how does the growth inhibition read?
**A.** The growth inhibition was -9.97%.

**Q.** For `CCOC(=O)N1CCN(C(=O)c2ccc3nc4ccsc4c(=O)n3c2)CC1`, which growth inhibition is on record?
**A.** Its growth inhibition is 7.09%.

**Q.** Which growth inhibition does the source give for `CC(C)(C)SCCNC(=O)CN1C(=O)c2ccccc2S1(=O)=O` here?
**A.** Its growth inhibition is -6.21%.

**Q.** For `COc1cccc(-c2nnc(NC(C)=O)o2)c1`, which growth inhibition is on record?
**A.** Its growth inhibition is 1.75%.

**Q.** Which growth inhibition does the source give for `CCCCc1cc(=O)oc2cc(OCC(=O)N(CC)CC)c(Cl)cc12` here?
**A.** The growth inhibition was 2.79%.

**Q.** For `CCOC(=O)CCc1c(C)nc2cc(-c3ccc(F)cc3)[nH]n2c1=O`, which growth inhibition is on record?
**A.** Its growth inhibition is -4.2%.

**Q.** With `CN(Cc1ccccc1)S(=O)(=O)c1ccc(S(=O)(=O)N2CCN(CCC#N)CC2)cc1` as the compound, how does the growth inhibition read?
**A.** The growth inhibition was -4.41%.

**Q.** Which growth inhibition does the source give for `Cc1ccc(-n2c3c(cc(C(=O)NCCCN4CCOCC4)c2=O)C(=O)CC(C)(C)C3)cc1` here?
**A.** Its growth inhibition is -4.07%.

**Q.** Which growth inhibition does the source give for `COc1cc2c(cc1OC)C(c1ccc(C)o1)CC(=O)N2` (centres undefined) here?
**A.** Its growth inhibition is 1.56%.

**Q.** Which growth inhibition does the source give for `O=C(Nc1ccc2c(c1)OCO2)c1ccc(CN2CCOCC2)cc1` here?
**A.** Its growth inhibition is -16.3%.

**Q.** Which growth inhibition does the source give for `CC1Cn2c(nnc2-c2ccc(F)cc2)S1` (centres undefined) here?
**A.** Its growth inhibition is -14.2%.

Experiment: doxorubicin toxicity protection in MRP-1 cells – H69AR cells, CellTiter-Glo, duplicate, MRP-1 activator project, pilot screen (AID 807);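 note: compound pretreatment 18-22 h then 72 h combined with doxorubicin; 0% = doxorubicin alone and 100% = vehicle without doxorubicin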
Settings: H69AR viability with doxorubicin, CellTiter-Glo luminescence; at 10 µM; hits give high values

**Q.** With `Cc1ccc(NC(=O)c2cc(-c3ccc(C)o3)nc3ccccc23)nc1` as the compound, how does the viability increase read?
**A.** The viability increase was -4.08%.

**Q.** Which viability increase does the source give for `CCc1cccc(NC(=O)Cn2cc3c(n2)CCCC3)c1` here?
**A.** Its viability increase is -1.41%.

**Q.** With `CCN(CC)C(=O)C1CCCN(c2ncnc3c2cnn3-c2ccc(Cl)cc2)C1` (centres undefined) as the compound, how does the viability increase read?
**A.** The viability increase was 3.1%.

**Q.** For `Cc1cccc(NC(=O)CS(=O)(=O)c2cn(C)c3ccccc23)c1`, which viability increase is on record?
**A.** Its viability increase is -3.05%.

**Q.** For `O=C(CN1C(=O)c2ccccc2S1(=O)=O)NCc1ccccc1Cl`, which viability increase is on record?
**A.** The viability increase was -0.47%.

**Q.** With `Cn1cnc2cc(NC(=O)c3ccc(Cl)cc3)ccc21` as the compound, how does the viability increase read?
**A.** Its viability increase is 0.08%.

**Q.** With `COC(=O)c1cn(NC(=O)C2CCCO2)c(=O)c2ccccc12` (centres undefined) as the compound, how does the viability increase read?
**A.** Its viability increase is -0.57%.

**Q.** Which viability increase does the source give for `O=C(c1ccc(Cl)s1)N1CCN(c2nc3ccccc3s2)CC1` here?
**A.** The viability increase was 0.2%.

**Q.** With `O=C(Nc1ccc(N2C(=O)C3C4C=CC(C4)C3C2=O)cc1)Nc1nncs1` (centres undefined) as the compound, how does the viability increase read?
**A.** Its viability increase is -1.28%.

**Q.** For `CNC(=O)c1ccccc1NC(=O)c1c(O)c2c([nH]c1=O)CCCC2`, which viability increase is on record?
**A.** The viability increase was -2.56%.

**Q.** With `COc1ccccc1CNC(=O)CCn1c(=O)[nH]c2ccsc2c1=O` as the compound, how does the viability increase read?
**A.** The viability increase was -0.23%.

**Q.** With `Cc1ccc(-c2nc3cc(NC(=O)C(C)C)ccc3o2)cc1` as the compound, how does the viability increase read?
**A.** Its viability increase is -5.7%.

**Q.** Which viability increase does the source give for `COc1ccccc1N1CCN(C(=O)c2cc(C3CC3)on2)CC1` here?
**A.** The viability increase was 0.32%.

**Q.** For `CCCCN(C(=O)c1ccc(Cl)cc1)C1CC2CCC(C1)N2C` (centres undefined), which viability increase is on record?
**A.** Its viability increase is -2.41%.

**Q.** Which viability increase does the source give for `COc1ccc(OC)c2[nH]c(=O)c(CCNC(=O)C(C)C)cc12` here?
**A.** Its viability increase is -0.71%.

**Q.** With `COc1ccccc1S(=O)(=O)Cc1ccc(C(=O)N2CCN(c3ccccn3)CC2)o1` as the compound, how does the viability increase read?
**A.** The viability increase was -1.97%.

**Q.** For `CCC(=O)c1cc(F)c(N2CCN(C(=O)c3ccco3)CC2)cc1C`, which viability increase is on record?
**A.** Its viability increase is -0.95%.

**Q.** For `CC(C)Cc1nnc(NS(=O)(=O)c2ccc(Cl)cc2)s1`, which viability increase is on record?
**A.** The viability increase was 2.68%.

**Q.** For `COc1ccc(N2C(=O)CCC(C(=O)N3CCCCC3)C2c2ccc(OC)c(OC)c2)cc1` (centres undefined), which viability increase is on record?
**A.** Its viability increase is 0.42%.

**Q.** Which viability increase does the source give for `Cc1c(C#N)c2ccccc2n1CC(=O)N1CCc2ccccc2C1` here?
**A.** The viability increase was -3.16%.

**Q.** For `COCCCNC(=O)c1ccc(CS(=O)(=O)c2ccc(OC)cc2)o1`, which viability increase is on record?
**A.** Its viability increase is -1.48%.

**Q.** For `CCCCSc1nc2c(cnn2-c2ccc(F)cc2)c(=O)[nH]1`, which viability increase is on record?
**A.** Its viability increase is -2.12%.

**Q.** For `COc1ccc2[nH]c(C)c(CCN3C(=O)OC(C)(C)C3(C)O)c2c1` (centres undefined), which viability increase is on record?
**A.** The viability increase was -1.56%.

**Q.** For `CCCCOCCCNC(=O)COc1ccccc1`, which viability increase is on record?
**A.** Its viability increase is -1.43%.

**Q.** Which viability increase does the source give for `c1ccc(-c2cn3cccnc3n2)cc1` here?
**A.** Its viability increase is 0.59%.

**Q.** For `CCCCn1c(SCC(=O)OCC)nc2c1c(=O)[nH]c(=O)n2C`, which viability increase is on record?
**A.** Its viability increase is -2.5%.

**Q.** For `O=C(CCn1c(=O)oc2ccccc21)NCc1ccco1`, which viability increase is on record?
**A.** Its viability increase is -1.66%.

**Q.** Which viability increase does the source give for `CN(C)C(=O)N1CCN(C(=O)c2ccco2)CC1` here?
**A.** The viability increase was -1.78%.

**Q.** For `CC(=O)C1=C(C)Nc2ncnn2C1c1cccc(OCc2ccccc2)c1` (centres undefined), which viability increase is on record?
**A.** Its viability increase is -0.76%.

**Q.** For `CC1Cc2nc(SCC(=O)N3CCCc4ccccc43)n(C)c(=O)c2S1` (centres undefined), which viability increase is on record?
**A.** The viability increase was -3.51%.

**Q.** With `CCOC(=O)N1CCN(C(=O)c2ccc3nc4ccsc4c(=O)n3c2)CC1` as the compound, how does the viability increase read?
**A.** The viability increase was -4.18%.

**Q.** With `CC(C)(C)SCCNC(=O)CN1C(=O)c2ccccc2S1(=O)=O` as the compound, how does the viability increase read?
**A.** Its viability increase is -0.57%.

**Q.** For `COc1cccc(-c2nnc(NC(C)=O)o2)c1`, which viability increase is on record?
**A.** The viability increase was -1%.

**Q.** With `CCCCc1cc(=O)oc2cc(OCC(=O)N(CC)CC)c(Cl)cc12` as the compound, how does the viability increase read?
**A.** Its viability increase is -1.39%.

**Q.** With `CCOC(=O)CCc1c(C)nc2cc(-c3ccc(F)cc3)[nH]n2c1=O` as the compound, how does the viability increase read?
**A.** Its viability increase is -1.53%.

**Q.** Which viability increase does the source give for `CN(Cc1ccccc1)S(=O)(=O)c1ccc(S(=O)(=O)N2CCN(CCC#N)CC2)cc1` here?
**A.** The viability increase was -8.59%.

**Q.** For `Cc1ccc(-n2c3c(cc(C(=O)NCCCN4CCOCC4)c2=O)C(=O)CC(C)(C)C3)cc1`, which viability increase is on record?
**A.** The viability increase was -1.54%.

**Q.** For `COc1cc2c(cc1OC)C(c1ccc(C)o1)CC(=O)N2` (centres undefined), which viability increase is on record?
**A.** Its viability increase is -4.72%.

**Q.** Which viability increase does the source give for `O=C(Nc1ccc2c(c1)OCO2)c1ccc(CN2CCOCC2)cc1` here?
**A.** Its viability increase is 0.57%.

**Q.** For `CC1Cn2c(nnc2-c2ccc(F)cc2)S1` (centres undefined), which viability increase is on record?
**A.** The viability increase was -0.42%.
